Screening results: PubChem BioAssay, Sanford-Burnham Center for Chemical Genomics
SUMO1-SIM PPI: modulators of SUMO1 protein-protein interactions, primary screen, biochemical, uHTS. hit rate 0.33% among 360,000. SUMO1 binding to a labelled peptide, TR-FRET, 1 h. Small ubiquitin-related modifier 1 (Homo sapiens), P63165. inhibition, % at 20 µM; in the data active = inhibition above about 37%
Target sequence (P63165 whole entry, looked up): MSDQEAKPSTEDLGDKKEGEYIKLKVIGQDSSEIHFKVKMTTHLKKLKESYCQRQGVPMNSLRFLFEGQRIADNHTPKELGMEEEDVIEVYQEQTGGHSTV
Scp1 inh: Scp-1 phosphatase inhibitors, primary screen, biochemical, colorimetric, uHTS; AID 493091, 2011; Recombinant Scp1, phosphopeptide, malachite green phosphate absorbance; hit rate 0.88% among 340,000; inhibition, % at 20 µM;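 active = inhibition above about 50% at 20 µM, limit read from the data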;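 also: plate controls were DMSO wells with enzyme for no effect and wells lacking enzyme for full effect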
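Times: enzyme reaction 45 min at room temperature, colour 5 min, stabilisation 30 min. Material: SCP-1 catalytic fragment, aa 76-261. Medium: Acidic Tris acetate buffer with magnesium and detergent. Signal: colorimetric free-phosphate detection, absorbance 630 nm. Read-out basis: % inhibition of SCP-1 phosphate liberation. Reagent: Phosphorylated 17-residue peptide substrate.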
DNMT1 inh: human DNMT1 methyltransferase inhibitors, primary screen, biochemical, molecular beacon, fluorescence, HinP1I cleavage, uHTS; DNA (cytosine-5)-methyltransferase 1 (Homo sapiens), P26358; inhibition (reported as % activation of signal), % at 10 µM; hit rate 0.83% among 360,000; in the data active = inhibition above about 50%
STEP inh: STEP phosphatase inhibitors, primary screen, biochemical, fluorescence intensity, uHTS; Tyrosine-protein phosphatase non-receptor type 5 (Homo sapiens), P54829; inhibition, % at 20 µM; hit rate 0.25% among 360,000; recombinant STEP, OMFP fluorogenic substrate;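 active = inhibition at 20 µM, scaled per plate between control wells, above about 37%, limit read from the data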;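 also: 0% = DMSO with enzyme and substrate and 100% = substrate only without enzyme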
Target sequence (P54829 whole entry, looked up): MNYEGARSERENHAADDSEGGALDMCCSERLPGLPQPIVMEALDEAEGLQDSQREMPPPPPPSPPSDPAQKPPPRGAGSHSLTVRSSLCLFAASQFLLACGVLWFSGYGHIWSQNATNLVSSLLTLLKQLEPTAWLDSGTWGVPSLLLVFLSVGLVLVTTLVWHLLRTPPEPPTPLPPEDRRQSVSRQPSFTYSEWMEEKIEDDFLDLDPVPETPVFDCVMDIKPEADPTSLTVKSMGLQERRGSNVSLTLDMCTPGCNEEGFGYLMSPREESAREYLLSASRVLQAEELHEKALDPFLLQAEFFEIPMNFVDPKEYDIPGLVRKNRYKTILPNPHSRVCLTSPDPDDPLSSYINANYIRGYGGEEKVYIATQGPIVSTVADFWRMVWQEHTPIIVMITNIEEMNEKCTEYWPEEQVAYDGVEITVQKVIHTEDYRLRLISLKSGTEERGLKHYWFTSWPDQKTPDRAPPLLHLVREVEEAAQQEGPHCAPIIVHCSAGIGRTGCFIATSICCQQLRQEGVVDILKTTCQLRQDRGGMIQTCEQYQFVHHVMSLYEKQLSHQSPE
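System: isolated STEP enzyme; schedule: 20 min enzyme reaction at room temperature, protected from light; medium: Bis-Tris buffer pH 6.0, 2.5 mM DTT, 0.005% Tween 20; signal: fluorescence, 480/540 nm; dosing: single compound dose of 20 µM, 1% DMSO final; also added: OMFP substrate, 25 µM final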
LMPTP inh: LMPTP phosphatase inhibitors, primary screen, biochemical, fluorescence intensity, uHTS. recombinant LMPTP-A, OMFP fluorogenic substrate. inhibition, % at 20 µM. hit rate 0.22% among 360,000;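 active = compounds that cut the enzyme signal by at least half of the control window in the single-dose screen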;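 also: plate controls were DMSO wells with enzyme plus substrate for no effect and substrate without enzyme for full effect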
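Test system: LMPTP-A phosphatase enzyme; input: 0.625 nM LMPTP-A final; reagent: OMFP substrate, 400 µM final; compound dosing: 20 µM single dose, 3% DMSO; incubation: 50 min dark incubation at room temperature; measured by: endpoint fluorescence intensity from OMFP dephosphorylation; measure: % inhibition relative to no-enzyme and uninhibited control wells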
Scp1 confirm: Scp-1 phosphatase inhibitors, retest, confirmation, biochemical, colorimetric, single concentration; shares compounds with Scp1 inh; recombinant SCP-1 catalytic domain, phosphate release, malachite green absorbance; hit rate 61% among 2,500; inhibition, % at 20 µM;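 also: plate controls were DMSO with enzyme for no effect and buffer wells lacking enzyme for full effect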
Scp-1 MG ctr: colorimetric readout interference by compounds, confirmation, artefact control for Scp-1 inhibitor project, biochemical, single concentration; Colorimetric interference counterscreen, malachite green absorbance 630 nm; AID 540313, 2011; shares compounds with Scp1 inh; 2,500 tested, under 10 active; apparent inhibition (interference), % at 20 µM;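 also: compounds added after enzyme reaction finished so only phosphate colour detection is probed; plate controls were DMSO wells with completed Scp-1 reaction for no effect and substrate wells lacking enzyme for full effect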
Scp1 DSF: Scp-1 binding by thermal shift, confirmation, orthogonal assay for Scp-1 inhibitor project, biophysical, differential scanning fluorimetry | shares compounds with Scp1 inh | AID 540329, 2011 | thermal shift relative to vanadate control, % at 40 µM | Recombinant SCP1, Sypro Orange thermal shift Tm | hit rate 25% among 1,500;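 active = substances whose mean melting-temperature shift, as a percentage of the reference inhibitor's shift, reaches about 5.3%, limit read from the data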;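 also: 0% = Tm of DMSO wells and 100% = Tm with sodium orthovanadate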
Active calls of the source: *; x = not tested or not shown. Most compounds without a hit are left out; they make up all but 1.7% or so of the library.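 The calls were made as follows, unless noted: active = inhibition of at least 30% at 20 µM; inactive = the rest.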

SMILES	SUMO1-SIM PPI	Scp1 inh	DNMT1 inh	STEP inh	LMPTP inh	Scp1 confirm	Scp-1 MG ctr	others
CS(=O)(=O)c1cccc(NC(=O)C2CCCN2S(=O)(=O)c2ccc(F)cc2)c1 (stereo unspecified)	0	-6	4	-2	-1	x	x
O=C(CCN1C(=O)C2C3C=CC(C3)C2C1=O)NCc1cccnc1 (stereo unspecified)	0	60*	2	-2	0	-11	-15
O=C(Nc1nnc(SCc2ccc(F)cc2)s1)C1CC(=O)N(c2ccc3c(c2)OCCO3)C1 (stereo unspecified)	6	-1	0	-4	1	x	x
Cc1ccc(S(=O)(=O)N2CCN(C(=O)c3cccc(-n4cccc4)c3)CC2)cc1	11	86*	32	4	6	43*	-5	Scp1 DSF=0
CCCc1n(CC(O)COC2CCCCC2)c2ccccc2[n+]1C (stereo unspecified)	1	100*	-1	1	-1	77*	-7	Scp1 DSF=-23
Cc1ncc(NS(=O)(=O)c2ccc(N)cc2)nc1C	1	-7	2	11	0	x	x
Cc1cccc(C)c1NC(=O)CSc1nnc(NC(=O)c2ccccc2C(=O)O)s1	2	65*	-1	0	-1	2	-13
CC1CCN(S(=O)(=O)c2ccc(NC(=O)Cc3cccs3)cc2)CC1	2	77*	25	0	3	60*	-26	Scp1 DSF=5.8*
CN1CC[C@]2(CCN3CCc4c(oc5ccccc45)[C@@H]3C2)N(C)C1=O	2	-1	0	-3	-1	x	x
CCOc1cccc(/C=N/NC(=O)CC2C(=O)NN=C2C)c1O (stereo unspecified)	2	-9	0	2	-1	-6	-11
CC(=O)Nc1ccc(S(=O)(=O)NCCSCc2ccco2)cc1	16	3	-4	-1	2	x	x
CCOc1ccccc1/C=C\c1nc(O)c([N+](=O)[O-])c(=O)[nH]1	-17	-10	2	1	0	x	x
Cc1nn(CCc2nn[nH]n2)c2nc(C(F)(F)F)cc(C(F)(F)F)c12	1	-7	1	-6	1	x	x
C#CCOCCOCCOCCNc1nc(N2CCN(C(=O)CCCCCCCCCCNC(=O)[C@H](CCCCN)n3cc(C)nn3)CC2)nc(N2CCN(C(=O)CCCCCCCCCCNC(=O)[C@@H]([C@H](C)O)n3cc(C)nn3)CC2)n1	-154	8	-71	1	-3	x	x
COc1ccc(-n2c(C)c3c(OC)cccc(=O)c3c2C)cc1	-13	-8	-12	1	4	x	x
CCN(C(=O)COC(=O)c1[nH]c(C)c(C(C)=O)c1C)C1CCS(=O)(=O)C1 (stereo unspecified)	-2	70*	4	-5	-1	-6	-7
CC(C)C[C@@H]1COc2cccc(N(C)CCO)c2S(=O)(=O)N1	-1	x	x	x	-1	x	x
CCCn1c(=O)[nH]c(=O)c2c1nc(-c1ccccc1)n2CCN1CCOCC1	-4	82*	7	8	-3	94*	-6	Scp1 DSF=-21
CCOC(=O)C1CCN(C(=O)c2cccc(S(=O)(=O)N3CCCc4ccccc43)c2)CC1	-52	-13	-5	2	-9	x	x
Cc1cc(C)cc(NS(=O)(=O)c2ccc3c(c2)C(C)(C)C(=O)N3C)c1	1	11	1	-5	0	x	x
Cc1ccc(NC(=O)NCCCN2CCCC2=O)cc1	-3	0	0	0	-2	x	x
CCOC(=O)c1cn(CC)c2cc3c(cc2c1=O)OCO3	8	64*	-2	-1	0	-12	-5
COc1ccc(NC(=O)COC(=O)c2cc3c(s2)CCC3)cc1	1	57*	66*	32	19	63*	-12	Scp1 DSF=-2
O=C(COC(=O)c1cc(=O)[nH]c2ccccc12)NC1CCCCCCC1	-10	-5	2	7	0	x	x
Nc1ncnc2c1ncn2[C@@H]1O[C@H](C(=O)NS(=O)(=O)c2ccccc2[N+](=O)[O-])[C@@H](O)[C@H]1O	-1	x	3	-2	-1	x	x
SMILES	SUMO1-SIM PPI	Scp1 inh	DNMT1 inh	STEP inh	LMPTP inh	Scp1 confirm	Scp-1 MG ctr	others
CC(OC(=O)Cn1cnc2c1c(=O)n(C)c(=O)n2C)C(=O)Nc1ccc(Cl)cc1 (stereo unspecified)	-3	-3	2	-1	-1	x	x
Cc1ccc(CNS(=O)(=O)c2cc3c4c(c2)CCN4C(=O)CC3)cc1	6	-4	1	2	0	x	x
CCC(C)(C)n1nnnc1C(c1ccc(C)cc1)N(Cc1ccco1)Cc1cccs1 (stereo unspecified)	-1	107*	0	5	3	-10	-11
Cc1ccc(CCN2CC(C(=O)NCCCN3CCC(C)CC3)CC2=O)cc1 (stereo unspecified)	1	-5	-1	0	-2	x	x
Nc1c(C(=O)OCC(=O)Nc2cccc([N+](=O)[O-])c2)[nH]c(=O)[nH]c1=O	3	67*	-3	9	33	65*	-1	Scp1 DSF=6.1*
COc1cccc2cc(C(=O)N3CCN(C(=O)c4ccco4)CC3)c(=O)oc12	4	-1	3	-2	-1	x	x
Cc1ccc(NC(=O)CN2C(=O)S/C(=C\c3cc(Cl)c(OCC(=O)O)c(Cl)c3)C2=O)cc1	20	90*	8	98*	85*	57*	-15	Scp1 DSF=-4
CC(=O)c1ccc(NC(=O)c2cccc(N3C(=O)c4ccccc4C3=O)c2)cc1	84*	97*	40	98*	55*	48*	-13	Scp1 DSF=-15
Cc1cc(=O)oc2cc(OCc3ccc(C(=O)OCC(=O)N(C)C4CCS(=O)(=O)C4)cc3)ccc12 (stereo unspecified)	2	-11	1	-4	0	x	x
CC(=O)n1cc(C2CC(=O)OC3=C2CC(=O)C(C)(C)C3)c2ccccc21 (stereo unspecified)	10	x	5	-1	-1	x	x
COc1ccc(N(C(C)=O)S(=O)(=O)c2cccs2)cc1	-2	0	-18	0	-1	x	x
